Measured values: ChEMBL document CHEMBL1139922, “Discovery and structure-activity relationship studies of indole derivatives as liver X receptor (LXR) agonists” (Bioorg Med Chem Lett, 2007)

Columns and labels:
[1] = molecular target: T1, Oxysterols receptor LXR-beta (Homo sapiens, UniProt P55055); assay: Agonist activity at LXRbeta LBD by HTRF cofactor peptide recruitment assay; type: functional
T1 sequence (P55055 whole entry): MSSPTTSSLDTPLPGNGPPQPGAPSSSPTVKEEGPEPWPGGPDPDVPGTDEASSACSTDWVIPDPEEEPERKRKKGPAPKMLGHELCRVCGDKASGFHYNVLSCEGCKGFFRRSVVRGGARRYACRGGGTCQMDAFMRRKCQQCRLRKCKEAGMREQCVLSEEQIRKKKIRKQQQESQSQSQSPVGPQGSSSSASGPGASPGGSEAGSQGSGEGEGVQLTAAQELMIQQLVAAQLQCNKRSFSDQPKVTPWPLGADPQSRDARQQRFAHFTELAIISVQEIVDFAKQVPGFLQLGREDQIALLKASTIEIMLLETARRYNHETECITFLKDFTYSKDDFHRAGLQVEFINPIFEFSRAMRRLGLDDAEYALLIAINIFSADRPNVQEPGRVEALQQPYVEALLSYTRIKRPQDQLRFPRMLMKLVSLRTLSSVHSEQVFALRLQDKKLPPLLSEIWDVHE

[2] = test system: THP-1; assay: Ratio of induction of ABCA1 gene expression in THP1 cells at 10 uM to control; type: functional, Homo sapiens
[3] = test system: THP-1; assay: Induction of cholesterol efflux in THP1 cells after 18 hrs; type: functional, cell-based; conditions: Homo sapiens, THP-1, 18 h
[4] = test system: THP-1; assay: Ratio of induction of cholesterol efflux in THP1 cells at 10 uM to control after 18 hrs; type: functional, Homo sapiens
[5] = molecular target: T2, Oxysterols receptor LXR-alpha (Homo sapiens, UniProt Q13133); assay: Agonist activity at LXRalpha LBD by HTRF cofactor peptide recruitment assay; type: functional
T2 sequence (Q13133 whole entry): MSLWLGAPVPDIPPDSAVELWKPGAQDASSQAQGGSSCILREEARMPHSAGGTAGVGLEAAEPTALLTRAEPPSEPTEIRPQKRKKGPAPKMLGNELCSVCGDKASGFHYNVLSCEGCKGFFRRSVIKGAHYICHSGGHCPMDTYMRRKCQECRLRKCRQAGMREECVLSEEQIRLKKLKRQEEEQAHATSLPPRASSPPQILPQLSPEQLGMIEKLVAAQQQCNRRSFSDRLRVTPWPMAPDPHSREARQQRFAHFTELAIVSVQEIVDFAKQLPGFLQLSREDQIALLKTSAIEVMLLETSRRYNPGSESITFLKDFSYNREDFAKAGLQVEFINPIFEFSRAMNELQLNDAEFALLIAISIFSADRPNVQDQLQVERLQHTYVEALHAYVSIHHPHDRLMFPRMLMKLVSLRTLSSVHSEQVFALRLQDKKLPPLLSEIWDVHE

[6] = test system: HepG2 (Homo sapiens); assay: Ratio of induction of SREBP1c gene expression in HepG2 cells at 10 uM to control
[7] = molecular target: T1, Oxysterols receptor LXR-beta; assay: Activation of LXRbeta co-transfected in COS7 cells with RXRalpha by reporter transactivation assay; type: functional, cell-based, COS-7
Method in brief: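 Cells exposed to vehicle or compound for 16 h; LXR reporter activation read as luciferase activity in cell lysate. EC50 derived from means of quadruplicate samples, single experiment.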

[8] = test system: HepG2; assay: Ratio of induction of lipogenesis in HepG2 cells at 10 uM to control after 24 hrs; type: functional, Homo sapiens

| SMILES | EC50 [1] | EC50 [3] | EC50 [5] | EC50 [7] | Ratio [2] | Ratio [4] | Ratio [6] | Ratio [8] |
| --- | --- | --- | --- | --- | --- | --- | --- | --- |
| CC(C)(C)OC(=O)n1c(-c2ccc3c(c2)CC(NS(=O)(=O)c2ccccc2)C3)cc2ccccc21 (configuration not stated) | 190 nM | 680 nM | 1500 nM | 65 nM | 8.4 | 1.6 | 3.1 | 3.1 |
| CC(C)(C)OC(=O)n1c(-c2ccc3c(c2)CC(NS(=O)(=O)c2ccc(F)cc2)C3)cc2ccccc21 (configuration not stated) | 460 nM | 570 nM | 4300 nM | 120 nM | 11.4 | 1.7 | 2 | 2 |
| CC(C)(C)OC(=O)n1c(-c2ccc3c(c2)CC(NS(=O)(=O)c2ccc(-c4ccon4)s2)C3)cc2ccccc21 (configuration not stated) | 670 nM | 590 nM | > 30000 nM | 336 nM | 7.5 | 1.7 | 2.1 | 1.2 |

Stronger by EC50 [1], values ahead:

| EC50 [1] | EC50 [3] | EC50 [5] | EC50 [7] | SMILES | Ratio [2] | Ratio [4] | Ratio [6] | Ratio [8] |
| --- | --- | --- | --- | --- | --- | --- | --- | --- |
| 90 nM | 210 nM | 570 nM | 52 nM | CC(C)(C)OC(=O)n1c(-c2ccc3c(c2)CC(NS(=O)(=O)c2c(F)cccc2F)C3)cc2ccccc21 (configuration not stated) | 7.5 | 1.7 | 3 | 3.2 |
| 110 nM | 570 nM | 540 nM | 363 nM | CC(C)(C)OC(=O)n1c(-c2ccc3c(c2)CC(NS(=O)(=O)c2cccs2)C3)cc2ccccc21 (configuration not stated) | 7.3 | 1.5 | 2.9 | 1.7 |
| 35 nM | 10 nM | 367 nM | – | O=C(O)Cc1cccc(OCCCN(Cc2cccc(C(F)(F)F)c2Cl)CC(c2ccccc2)c2ccccc2)c1 | 10.7 | 1.8 | 5.2 | 2.7 |
